The list is not random: actives were taken first. Their share in the collection is about 3.6%.
HCV NS3 hel inh: HCV NS3 helicase inhibition | NS3 helicase DNA unwinding, Cy5 molecular beacon fluorescence | inhibition, % at 10.9 µM | hit rate 0.56% among 290,000 | AID 1800;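 active means inhibition above the mean of all tested compounds plus 3 SD, set per campaign, cut at about 35% in these data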;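 further: 0% = DMSO wells and 100% = thioflavine S control wells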
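System: NS3 helicase fragment of HCV / Schedule: 1 h at 25 °C / Control set: DMSO alone as 0% and 110 µM thioflavine S as 100% / Reagent: Cy5/quencher beacon DNA duplex and ATP to start / Technique: Cy5 fluorescence / Replication: singlicate / Evaluation: % inhibition of end-to-start signal ratio versus controls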
FGF22 binding: shifts melting point of recombinant human FGF22. Q9HCT0. hit rate 1.5% among 340,000. activity (Tm shift, normalised), % at 9.99 µM. AID 651658. recombinant FGF22 thermal shift, SYPRO orange fluorescence; percent of sucrose octasulfate shift, DMSO zero;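 active means mean Tm shift, scaled 0 neutral to 100 positive control, at about 1.3% or above, every replicate too, limit read from the data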
Target sequence (Q9HCT0 whole entry, looked up): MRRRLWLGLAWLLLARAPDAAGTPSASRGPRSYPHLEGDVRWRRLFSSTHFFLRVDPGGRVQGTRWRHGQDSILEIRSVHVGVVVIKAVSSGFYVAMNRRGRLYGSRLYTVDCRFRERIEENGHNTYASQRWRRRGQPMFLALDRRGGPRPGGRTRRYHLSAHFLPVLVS
ZTA counter: blocks Epstein-Barr virus ZTA, an EBNA-1 counter-screen. P03206. hit rate 0.15% among 320,000. inhibition, % at 11 µM. ZTA-DNA binding, fluorescence polarization; in the data active means inhibition above about 33%
Target sequence (P03206 whole entry, looked up): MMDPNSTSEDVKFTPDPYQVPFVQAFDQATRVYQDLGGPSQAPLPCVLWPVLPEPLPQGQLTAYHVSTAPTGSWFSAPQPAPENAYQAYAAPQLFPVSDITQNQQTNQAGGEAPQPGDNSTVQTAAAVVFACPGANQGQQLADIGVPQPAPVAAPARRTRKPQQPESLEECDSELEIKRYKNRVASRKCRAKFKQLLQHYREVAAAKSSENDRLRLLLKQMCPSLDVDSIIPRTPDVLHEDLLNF
FID counter: displaces DNA intercalator in HCV helicase counter-screen; DNA fluorescent intercalator displacement, fluorescence; inhibition, % at 7.9 µM; hit rate 0.17% among 290,000; in the data active means inhibition above about 37%;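 further: 0% = vehicle and 100% = reference compound; higher means more ethidium bromide displaced from hairpin DNA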
EBNA-1 inh: blocks EBNA-1 binding to DNA; EBNA-1 DNA binding, fluorescence polarization; inhibition, % at 14.8 µM; hit rate 0.34% among 300,000; AID 1950; in the data active means inhibition above about 28%
NR3A LBD binder: modulators (binders) of human NR3A ligand-binding domain | Tm shift relative to glycine control, % at 25 µM | NR3A LBD differential scanning fluorimetry, Tm shift; 0% = protein alone, 100% = glycine-bound protein | hit rate 2.5% among 340,000;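 active means melting temperature shift of at least 10% of the positive control shift, at one fixed dose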
ZTA inh confirm: EBV ZTA DNA binding inhibition, confirmation; Zta-ZRE DNA binding, fluorescence polarization; AID 2361; inhibition, % at 11.1 µM; hit rate 30% among 320; shares compounds with ZTA counter;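 active means mean inhibition across triplicate runs above the hit threshold derived for the original primary screen, cut at about 33% in these data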;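 further: 0% = Zta with DMSO and 100% = wells lacking Zta protein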
EBNA-1 counter: EBNA-1 DNA binding inhibition, counter-screen for ZTA; shares compounds with ZTA counter; AID 2362; 320 tested, under 10 active; inhibition, % at 14.8 µM; fluorescence polarization; call rule not given here
The depositor's hits bear a star.

CCN(CC)CCOC(=O)c1ccc(N/C=C(/C#N)c2nc(-c3ccc(OC)c(OC)c3)cs2)cc1 was read as HCV NS3 hel inh 11, FGF22 binding 0, ZTA counter 74*, FID counter 8, EBNA-1 inh 2, NR3A LBD binder -4, ZTA inh confirm 51* and EBNA-1 counter 20.
Cn1c2ccccc2c(=O)n2c(=O)c3ccccc3cc12 was read as HCV NS3 hel inh 1, ZTA counter 43*, FID counter 2, EBNA-1 inh -2, ZTA inh confirm 33* and EBNA-1 counter -7.
Screening C[C@H](CO)N1C[C@H](C)[C@@H](CN(C)Cc2ccc(F)cc2)Oc2ncc(C#Cc3cccnc3)cc2C1=O returned FGF22 binding 0.
For O=C(NC1CCCC1)N[C@H]1CC[C@@H](CC(=O)N2CCOCC2)O[C@H]1CO the results were FGF22 binding 0.
For C[C@@H]1CN([C@H](C)CO)C(=O)c2cc(NC(=O)C3CC3)ccc2O[C@H]1CN(C)C(=O)Nc1cccc2ccccc12 the results were FGF22 binding 0.
`CCN(CC)CCOC(=O)c1ccc(N/C=C(/C#N)c2nc(-c3cccc(OC)c3)cs2)cc1` gave HCV NS3 hel inh -79, FGF22 binding 0, ZTA counter 40*, FID counter 3, EBNA-1 inh -2, NR3A LBD binder 1, ZTA inh confirm 3 and EBNA-1 counter -13.
`Cc1cccc(S(=O)(=O)N2CCCCN3[C@H](C2)[C@H](c2ccc(C#C[C@H](C)O)cc2)[C@@H]3CO)c1` gave FGF22 binding 0.
N#C[C@@H]1[C@H](c2ccccc2-c2ccccc2F)[C@H](CO)N1C(=O)C1CCOCC1 was read as FGF22 binding 0.
`CCn1c2ccccc2c2cc(NC(=O)COC(=O)c3cccc(S(=O)(=O)NC)c3)ccc21` gave HCV NS3 hel inh -20, FGF22 binding 0, ZTA counter -9, FID counter -5, EBNA-1 inh 5 and NR3A LBD binder 8.
CCCNC(=O)[C@H]1[C@H](CO)[C@H]2Cn3c(ccc(-c4ccc(F)cc4)c3=O)[C@@H]1N2CCC was read as FGF22 binding 0.
Screening COc1cc(C#Cc2c(-c3cncn3C)n(C)c3ccc(-c4cnc(OC)nc4)cc23)cc(OC)c1 returned FGF22 binding 0, ZTA counter 38*, NR3A LBD binder -9, ZTA inh confirm 5 and EBNA-1 counter -2.
For C[C@@H](NC(=O)[C@H]1[C@H](CO)[C@H]2Cn3c(cccc3=O)[C@@H]1N2C(=O)C1CC1)c1ccccc1 the results were FGF22 binding 0.
CCCCCCCCCCCCCCCC[N+](C)(C)CCN(Cc1ccc(OC)cc1)c1ncccn1 was read as ZTA counter 35*, EBNA-1 inh 6, NR3A LBD binder 23*, ZTA inh confirm 77* and EBNA-1 counter 3.
For COc1cc(/C=C2\S/C(=N/S(=O)(=O)Cc3ccccc3)NC2=O)c([N+](=O)[O-])cc1OC the results were HCV NS3 hel inh 24, FGF22 binding 1, ZTA counter 39*, FID counter -6, EBNA-1 inh 13, NR3A LBD binder -6, ZTA inh confirm 8 and EBNA-1 counter 11.
Screening CC(C)N(C(=O)Nc1ccc2nsnc2c1)C(C)C returned HCV NS3 hel inh 12, FGF22 binding 0, ZTA counter 74*, FID counter -4, EBNA-1 inh -10, NR3A LBD binder 2, ZTA inh confirm 9 and EBNA-1 counter 5.
Screening O=C(CCCN1C(=O)/C(=C\c2ccco2)SC1=S)Nc1ccc(O)cc1C(=O)O returned HCV NS3 hel inh 17, ZTA counter 53*, FID counter 20, EBNA-1 inh 12, NR3A LBD binder 2, ZTA inh confirm 0 and EBNA-1 counter 2.
Screening COc1ccc(S(=O)(=O)Nc2ccc3c(c2)C(=O)N([C@@H](C)CO)C[C@H](C)[C@@H](CN(C)S(=O)(=O)c2ccc(C)cc2)O3)cc1 returned FGF22 binding 0.
O=C(Nc1ccccc1)OCCOc1ccccc1Br was read as HCV NS3 hel inh 1, FGF22 binding 0, FID counter -8 and NR3A LBD binder 7.
For C[C@@H]1CCCCO[C@@H](CN(C)CC2CC2)[C@H](C)CN([C@@H](C)CO)C(=O)c2cc(NC(=O)CCC(F)(F)F)ccc2O1 the results were FGF22 binding 0.
Screening N#Cc1c(N2CCCC2)nc(N)c2c(N)nc(N3CCCC3)cc12 returned HCV NS3 hel inh 3, ZTA counter 60*, FID counter 1, EBNA-1 inh 10, NR3A LBD binder -12, ZTA inh confirm 55* and EBNA-1 counter -26.
Screening CCN(CC)S(=O)(=O)c1ccc(C(=O)NNC2=NS(=O)(=O)c3ccccc32)cc1 returned HCV NS3 hel inh 9, FGF22 binding 0, ZTA counter 4, FID counter -16, EBNA-1 inh -10 and NR3A LBD binder 1.
`COc1cccc(NC2=CC(=O)CC(C)(C)C2)c1` gave HCV NS3 hel inh 6, FGF22 binding 0, ZTA counter 11, FID counter -1, EBNA-1 inh 2 and NR3A LBD binder 0.
For C#CCOCCOCCOCCNc1nc(N2CCN(C(=O)CCCCCCCCCCNC(=O)[C@H](CCCCN)n3cc(C)nn3)CC2)nc(N2CCN(C(=O)CCCCCCCCCCNC(=O)[C@@H]([C@H](C)O)n3cc(C)nn3)CC2)n1 the results were ZTA counter 40*, EBNA-1 inh 12, NR3A LBD binder 26*, ZTA inh confirm 3 and EBNA-1 counter 2.
For CO[C@@H]1CN(C)C(=O)c2ccc(NC(=O)NC(C)C)cc2OC[C@@H](C)N(C)C[C@@H]1C the results were FGF22 binding 0.
For O=C(Nc1ccccc1)N1CCCCN2[C@H](CO)[C@@H](c3ccc(C4=CCCCC4)cc3)[C@H]2C1 the results were FGF22 binding -1.
`C#CCOCCOCCOCCNc1nc(N2CCOCC2)nc(N2CCN(C(=O)[C@H](CCCCN)n3cc([C@@H](N)CO)nn3)CC2)n1` gave HCV NS3 hel inh -1, ZTA counter 168*, FID counter 29, EBNA-1 inh 12, NR3A LBD binder 8, ZTA inh confirm -4 and EBNA-1 counter -3.
For C[C@@H]1CN([C@H](C)CO)C(=O)c2cccc(NC(=O)C3CCCCC3)c2O[C@@H]1CN(C)Cc1ccc2c(c1)OCO2 the results were FGF22 binding 0.
Screening CCn1c(CSc2n[nH]c(N)n2)nc2cc(C(=O)O)ccc21 returned HCV NS3 hel inh 6, FGF22 binding 0, ZTA counter 34*, FID counter -4, EBNA-1 inh 16, NR3A LBD binder -2, ZTA inh confirm 39* and EBNA-1 counter 19.

Screening data (PubChem BioAssay)
